This note sets out measurements from ChEMBL document CHEMBL2176987, “Property-based optimization of hydroxamate-based γ-lactam HDAC inhibitors to improve their metabolic stability and pharmacokinetic profiles” (J Med Chem, 2012).

A short description of data set [1]: Metabolic stability in ICR mouse liver microsomes at 1 uM measured at 30 min in absence of NADPH. The format is ADME, Microsome. The following applies: read-out: Stability. In a few lines: (§1)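 Test compound at 1 μM incubated with female ICR mouse liver microsomes (0.5 mg protein/mL) for 30 min at 37 °C, with or without NADPH. Result reported as % parent remaining at 30 min.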
On the technique in general: Microsomes from liver hold many membrane-bound enzymes, among them those of drug oxidation.

A short description of data set [2]: Metabolic stability in ICR mouse liver microsomes at 1 uM measured at 30 min in presence of NADPH. To be noted: read-out: Stability. The class given is ADME, Microsome. In a few lines: as §1
Data set [3] in a line: Passive permeability of the compound by PAMPA. To be noted: read-out: permeability. The format is ADME. In a few lines:
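PAMPA passive diffusion with compound at a final concentration of 200 μM. Effective permeability Pe (nm/s) and membrane retention R (%) reported. Ranitidine and metoprolol served as controls.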
In general terms: The PAMPA barrier holds no transporters, so it reflects passive diffusion.

Data set [4] can be described thus: Lipophilicity, log D of the compound. To be noted: octanol/water. The format is physicochemical.
The nature of data set [5]: Oral bioavailability in Balb/c mouse at 30 mg/kg. The class given is ADME, organism-based. To be noted: in vivo. In a few lines:
(§2)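 Balb/c mice dosed iv at 10 mg/kg or orally (20 or 30 mg/kg). Plasma concentration–time profiles averaged over three animals per time point. Parameters come from noncompartmental analysis. Oral AUC runs 0–5 h and iv AUC runs 0 to infinity.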

Data set [6] can be described thus: Half life in Balb/c mouse at 30 mg/kg, po. Set-up: dose 30 mg/kg, route oral. The following applies: in vivo. The format is ADME, organism-based. In a few lines:
as §2

A short description of data set [7]: Half life in Balb/c mouse at 10 mg/kg, iv. Set-up: dose 10 mg/kg, route intravenous. To be noted: in vivo. The format is ADME, organism-based. In a few lines:
as §2

Data set [8] can be described thus: Volume of distribution at steady state in Balb/c mouse at 10 mg/kg, iv. To be noted: in vivo, read-out: Vdss. The class given is ADME, organism-based. Set-up: dose 10 mg/kg, route intravenous. In a few lines: as §2
Data set [9] in a line: Clearance in Balb/c mouse at 10 mg/kg, iv. Set-up: dose 10 mg/kg, route intravenous. The class given is ADME, organism-based. The following applies: in vivo. In a few lines:
as §2

Data set [10] in a line: AUC (0 to 5 hrs) in Balb/c mouse at 30 mg/kg, po. To be noted: plasma. Set-up: dose 30 mg/kg, route oral. The format is ADME, organism-based. In a few lines: as §2
Data set [11] in a line: Cmax in Balb/c mouse at 30 mg/kg, po. The class given is ADME, organism-based. More on the design: dose 30 mg/kg, route oral. To be noted: in vivo. In a few lines: as §2
Data set [12] can be described thus: Tmax in Balb/c mouse at 30 mg/kg, po. The class given is ADME, organism-based. Set-up: dose 30 mg/kg, route oral. To be noted: in vivo. In a few lines:
as §2

Data set [13] is described as follows: AUC (0 to infinity) in Balb/c mouse at 10 mg/kg, iv. The class given is ADME, organism-based. More on the design: time infinity, dose 10 mg/kg, route intravenous. The following applies: plasma. In a few lines:
as §2

Data set [14] can be described thus: Apparent permeability across apical to basolateral side in human Caco2 cells at 100 uM. The class given is ADME, cell-based. To be noted: Caco-2. On the technique in general: Passage across Caco-2 layers is used to estimate intestinal permeability.
Data set [15] deals with NUGC-3. Description: Cytotoxicity against human NUGC3 cells assessed as growth inhibition by SRB assay. The class given is functional.
In data set [16] the test system is HCT-15. Description: Cytotoxicity against human HCT15 cells assessed as growth inhibition by SRB assay. The format is functional.
Data set [17] deals with NCI-H23. Description: Cytotoxicity against human NCI-H23 cells assessed as growth inhibition by SRB assay. The format is functional.
In data set [18] the test system is MDA-MB-231. Briefly: Cytotoxicity against human MDA-MB-231 cells assessed as growth inhibition by SRB assay. The format is functional.
Data set [19] deals with ACHN. Description: Cytotoxicity against human ACHN cells assessed as growth inhibition by SRB assay. The format is functional.
Data set [20] relates to PC-3. Description: Cytotoxicity against human PC3 cells assessed as growth inhibition by SRB assay. The format is functional, cell-based.
A short description of data set [21]: Inhibition of HDAC by fluorescence assay.
Data set [22] in a line: Oral bioavailability in Balb/c mouse at 20 mg/kg. The format is ADME, organism-based. To be noted: in vivo. In a few lines: as §2
The nature of data set [23]: Half life in Balb/c mouse at 20 mg/kg, po. The class given is ADME, organism-based. Set-up: dose 20 mg/kg, route oral. The following applies: in vivo. In a few lines:
as §2

A short description of data set [24]: AUC (0 to 5 hrs) in Balb/c mouse at 20 mg/kg, po. The class given is ADME, organism-based. More on the design: dose 20 mg/kg, route oral. To be noted: plasma. In a few lines:
as §2

The nature of data set [25]: Cmax in Balb/c mouse at 20 mg/kg, po. The class given is ADME, organism-based. More on the design: dose 20 mg/kg, route oral. To be noted: in vivo. In a few lines:
as §2

Data set [26] can be described thus: Tmax in Balb/c mouse at 20 mg/kg, po. The format is ADME, organism-based. More on the design: dose 20 mg/kg, route oral. The following applies: in vivo. In a few lines: as §2

Structures are written as SMILES.

The logD is lipophilicity at a set pH, counting ionised and neutral species. Regarding `O=C(CCC1=CCN(Cc2cc(C(F)(F)F)cc(C(F)(F)F)c2)C1=O)NO`, the remaining at 0.5 h, 1 µM was determined as 40.5% in [1] and 35.7% in data set [2]. In addition, the Papp in [3] is 2.83 ×10⁻⁶ cm/s. Also, in data set [4], the logD came out at 2.4.

With `CC(C)(C)c1ccc(CCCN2CC=C(CCC(=O)NO)C2=O)cc1`, the remaining at 0.5 h, 1 µM in data set [1] turned out to be 57.6%; in data set [2], 35.3%. Besides, the Papp in data set [3] amounted to 1.5 ×10⁻⁶ cm/s. Besides, in data set [4], the logD amounted to 2.7.

Broadly, the bioavailability is the share of a dose that reaches the circulation, judged against a reference dose that is usually intravenous. A word on the half-life: it is how long it takes for the measured level to halve. The term clearance denotes a measure of how efficiently the substance is removed, as volume per time. A low value points to a low capacity for elimination. By AUC(0-t) is commonly meant the area under the concentration-time curve up to a stated or last time point. Higher therefore signals high exposure. A word on the Cmax: it is the highest concentration seen after dosing. By Tmax is commonly meant the time at which the peak concentration occurs. Broadly, the AUC(0-inf) is the area under the concentration-time curve extrapolated to infinity. A lower AUC(0-inf) goes with less exposure. In turn, `O=C(CCC1=CCN(Cc2ccc(Br)cc2)C1=O)NO` yielded a bioavailability in [5] of 44.6%. Moreover, the half-life in data set [6] is 3.1 h; in data set [7], 2.8 h. In addition, the Vd in [8] was 4.1 L/kg. In data set [9], this compound gave a clearance of 71.7 mL/min/kg. Further, the AUC(0-t) at 4 h in [10] turned out to be 3110 ng·h/mL. In addition, the Cmax in data set [11] was determined as 2710 ng/mL. Moreover, in [12], the Tmax turned out to be 0.15 h. For the same compound, the remaining at 0.5 h, 1 µM in data set [1] is 100%; in data set [2], 84%. In addition, in [3], the Papp came out at 1.02 ×10⁻⁶ cm/s. For the same compound, the logD in [4] came out at 1.26. The same compound gave an AUC(0-inf) in data set [13] of 2330 ng·h/mL.

As for `CC(C)(C)c1ccc(CCN2CC=C(CCC(=O)NO)C2=O)cc1`, the remaining at 0.5 h, 1 µM in data set [1] was 51%; in data set [2] it was 38.1%. Besides, the Papp in data set [3] worked out at 6.53 ×10⁻⁶ cm/s. This compound gave a logD in data set [4] of 2.25.

As a reminder, the Papp A→B is how fast a substance crosses the layer from the apical side. One may read the GI50 as the concentration that inhibits growth by half. What is called IC50 is the concentration that gives 50% inhibition. The low end stands for greater potency in that assay, the high end for weaker potency in that assay. In the case of `O=C(CCC1=CCN(Cc2ccc(F)cc2)C1=O)NO`, the bioavailability in [5] is 30.6%. In addition, the values for the half-life in data set [6] and in data set [7] were 1.1 h and 2.6 h, respectively. Besides, the Vd in data set [8] was determined as 1.8 L/kg. In data set [9], this compound had a clearance of 130 mL/min/kg. Further, the AUC(0-t) at 4 h in data set [10] came to 1180 ng·h/mL. Moreover, the Cmax in data set [11] was determined as 2300 ng/mL. In addition, the Tmax in data set [12] is 0.25 h. Further, in data set [14], the Papp A→B at 100 µM was 7.8 ×10⁻⁶ cm/s. Also, the remaining at 0.5 h, 1 µM came out at 91.4% in [1] and 87.7% in data set [2]. Further, the Papp in data set [3] came out at 1.93 ×10⁻⁶ cm/s. Further, the logD in [4] was found to be 0.571. The GI50 in [15] amounted to 6.06 µM; in data set [16], 4.07 µM; in [17], 4.67 µM; in data set [18] it was 1.94 µM; in [19], 5.99 µM; in [20], 5.31 µM. This compound yielded an AUC(0-inf) in data set [13] of 1280 ng·h/mL. Further, in [21], the IC50 amounted to 0.06 µM.

In data set [22], `CC(C)(C)c1ccc(CN2CC=C(CCC(=O)NO)C2=O)cc1` had a bioavailability of 10.7%. The half-life in [23] is 13.6 h; in [7], 7.8 h. The compound further gave an exposure AUC(0-t) at 4 h in [24] of 739 ng·h/mL. In data set [25], this compound returned a Cmax of 462 ng/mL. For the same compound, in data set [26], the Tmax amounted to 0.25 h. Also, the Vd in data set [8] was 1.6 L/kg. For the same compound, the clearance in data set [9] was 48.3 mL/min/kg. Further, the remaining at 0.5 h, 1 µM in data set [1] was found to be 79%; in data set [2], 58.2%. In addition, the Papp in data set [3] is 2.19 ×10⁻⁶ cm/s. Further, the logD in [4] is 2.1. In addition, the GI50 in data set [15] is 0.72 µM; in data set [16], 0.57 µM; in data set [17], 0.42 µM; in [18], 0.69 µM; in data set [19], 0.86 µM; in data set [20] it was 1.83 µM. In data set [13], this compound registered an AUC(0-inf) of 3440 ng·h/mL. In [21], this compound yielded an IC50 of 0.1 µM.

For the compound `O=C(CCC1=CCN(CCCCc2ccc(Cl)cc2)C1=O)NO`, the remaining at 0.5 h, 1 µM stood at 34.6% in [1] and 24.9% in data set [2]. The Papp in data set [3] stood at 0.494 ×10⁻⁶ cm/s. The logD in data set [4] came to 2.17.

In [4], `N#Cc1cccc(CN2CC=C(CCC(=O)NO)C2=O)c1` gave a logD of 0.236. In addition, the GI50 was 4.12 µM in data set [15]; more than 10 µM in data set [16]; 4.08 µM in [17]; 3.6 µM in [18]; 7.75 µM in [19]; 7.92 µM in [20]. Further, half-maximal inhibition in data set [21] (IC50) required 0.16 µM.

`N#Cc1ccc(CN2CC=C(CCC(=O)NO)C2=O)cc1` returned a logD in [4] of 0.197. Moreover, the GI50 is more than 10 µM in [15]; more than 10 µM in data set [16]; 2.32 µM in [17]; 5.38 µM in data set [18]; more than 10 µM in data set [19]; more than 10 µM in data set [20]. This compound had a half-inhibitory concentration (IC50) in [21] of 0.15 µM.

On to `O=C(CCC1=CCN(CCc2cccc([N+](=O)[O-])c2)C1=O)NO`, for which the logD in data set [4] stood at 0.633. Moreover, the 50% growth inhibitory concentration (GI50) was 6.57 µM in [15]; more than 10 µM in data set [16]; 4.39 µM in [17]; 3.18 µM in data set [18]; 5.7 µM in data set [19]; 8.69 µM in data set [20]. In data set [21], this compound returned an IC50 of 1.08 µM.

Consider `O=C(CCC1=CCN(CCc2ccc([N+](=O)[O-])cc2)C1=O)NO`, for which, in data set [4], the logD was found to be 0.594. In addition, the concentration for 50% growth inhibition (GI50) in [15] was more than 10 µM; in data set [16], more than 10 µM; in data set [17] it was 7.8 µM; in data set [18], 4.97 µM; in [19], 8.96 µM; in [20], more than 10 µM. 1.47 µM corresponded to half-maximal inhibition in [21] (IC50).
